Test results reported in ChEMBL document CHEMBL4334471, “Discovery of 1,8-disubstituted-[1,2,3]triazolo[4,5-c]quinoline derivatives as a new class of Hippo signaling pathway inhibitors” (Bioorg Med Chem Lett, 2019).

Tests used:
[1] = test system: Serine/threonine-protein kinase Sgk1 (Homo sapiens), O00141 [S422D]; assay: Inhibition of recombinant human SGK S422D mutant (60 to end residues) assessed as residual activity at 10 uM using GRPRTSSFAEGKK as substrate incubated for 40 mins in presence of [gamma33P]ATP by scintillation counting based radiometry assay relative to control
[2] = target: Vascular endothelial growth factor receptor 1 (Homo sapiens) (UniProt P17948); assay: Inhibition of recombinant human FLT1 (783 to end residues) assessed as residual activity at 10 uM using KKKSPGEYVNIEF as substrate at 40 mins in presence of [gamma-33ATP] by scintillation counting based radiometry assay relative to control
[3] = target: Serine/threonine-protein kinase 38-like (Homo sapiens) (UniProt Q9Y2H1); assay: Inhibition of recombinant human NDR2 (83 to end residues) assessed as residual activity at 10 uM using RSRSRSRSRSRSRSR as substrate measured after 40 mins in presence of [gamma33P]ATP by scintillation counting based radiometry assay relative to control
Homo sapiens [4] = organism: Homo sapiens; assay: Inhibition of recombinant full length human PRAK R291E mutant assessed as residual activity at 10 uM using KKLRRTLSVA as substrate incubated for 40 mins in presence of [gamma33P]ATP by scintillation counting based radiometry assay relative to control
[5] = target: Wee1-like protein kinase (Homo sapiens) (UniProt P30291); assay: Inhibition of recombinant human WEE1 (214 to end residues) assessed as residual activity at 10 uM using LSNLYHQGKFLQTFCGSPLYRRR as substrate incubated for 40 mins in presence of [gamma33P]ATP by scintillation counting based radiometry assay relative to control
[6] = target: Tyrosine-protein kinase Fer (Homo sapiens) (UniProt P16591); assay: Inhibition of recombinant human FER (541 to end residues) assessed as residual activity at 10 uM using KKKSPGEYVNIEF as substrate at 40 mins in presence of [gamma-33ATP] by scintillation counting based radiometry assay relative to control
[7] = target: Testis-specific serine/threonine-protein kinase 3 (Homo sapiens) (UniProt Q96PN8); assay: Inhibition of recombinant full-length human TSSK3 assessed as residual activity at 10 uM using AMARAASAAALARRR as substrate incubated for 40 mins in presence of [gamma33P]ATP by scintillation counting based radiometry assay relative to control
[8] = target: Serine/threonine-protein kinase DCLK3 (Homo sapiens) (UniProt Q9C098); assay: Inhibition of recombinant human DCAMKL3 (345 to end residues) assessed as residual activity at 10 uM using KKLNRTLSFAEPG as substrate at 40 mins in presence of [gamma-33ATP] by scintillation counting based radiometry assay relative to control
A549 = assay: Inhibition of hippo signalling protein in human A549 cells assessed as increase in CTGF mRNA expression level incubated for 24 hrs by qRT-PCR analysis; type: cell-based
Procedure, shortened: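 A549-CTGF cells were exposed to compound or 0.1% DMSO for 24 h before total RNA extraction. Endogenous CTGF mRNA was quantified by real-time PCR. Data were mean ± SEM (n=4) and compared by Student's t-test.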

[9] = target: Tau-tubulin kinase 2 (Homo sapiens) (UniProt Q6IQ55); assay: Inhibition of recombinant human TTBK2 (1 to 331 residues) assessed as residual activity at 10 uM using casein as substrate incubated for 40 mins in presence of [gamma33P]ATP by scintillation counting based radiometry assay relative to control
[10] = target: Insulin-like growth factor 1 receptor (Homo sapiens) (UniProt P08069); assay: Inhibition of human IGF1R (959 to end residues) assessed as residual activity at 10 uM using KKKSPGEYVNIEFGF as substrate after 40 mins by [gamma-33ATP] radiometric assay relative to control
[11] = target: Receptor tyrosine-protein kinase erbB-4 (Homo sapiens) (UniProt Q15303); assay: Inhibition of recombinant human ERBB4 (706 to 991 residues) assessed as residual activity at 10 uM using poly(Glu, Tyr) 4:1 as substrate at 40 mins in presence of [gamma-33ATP] by scintillation counting based radiometry assay relative to control
[12] = target: Tyrosine-protein kinase Srms (Homo sapiens) (UniProt Q9H3Y6); assay: Inhibition of recombinant human SRMS assessed as residual activity at 10 uM presence of [gamma33P]ATP by scintillation counting based radiometry assay relative to control
[13] = test system: Epidermal growth factor receptor (Homo sapiens), P00533 [T790M]; assay: Inhibition of recombinant human EGFR T790M mutant (696 to end residues) assessed as residual activity at 10 uM using poly(Glu, Tyr) 4:1 as substrate at 40 mins in presence of [gamma-33ATP] by scintillation counting based radiometry assay relative to control
Mus musculus [14] = organism: Mus musculus; assay: Inhibition of recombinant full-length mouse PI3K p110/p85 E542K mutant assessed as residual activity at 10 uM using phosphatidylinositol-4, 5-bisphosphate as substrate incubated for 40 mins in presence of [gamma33P]ATP by scintillation counting based radiometry assay relative to control
[15] = test system: eIF-2-alpha kinase GCN2 (Homo sapiens), Q9P2K8 [E556G]; assay: Inhibition of recombinant full length human GCN2 E556G mutant assessed as residual activity at 10 uM using RSRSRSRSRSRSR as substrate at 40 mins in presence of [gamma-33ATP] by scintillation counting based radiometry assay relative to control
[16] = target: AP2-associated protein kinase 1 (Homo sapiens) (UniProt Q2M2I8); assay: Inhibition of human AAK1 assessed as residual activity at 10 uM using peptide as substrate incubated for 120 mins in presence of [gamma-33ATP] by scintillation counting based radiometry assay relative to control
Mus musculus [17] = organism: Mus musculus; assay: Inhibition of mouse Arg M982V/A562 mutant (27 to end residues) assessed as residual activity at 10 uM using EAIYAAPFAKKK as substrate incubated for 40 mins in presence of [gamma-33ATP] by scintillation counting based radiometry assay relative to control
Homo sapiens [18] = organism: Homo sapiens; assay: Inhibition of recombinant human MARK1 T20S mutant (2 to end residues) assessed as residual activity at 10 uM using KKKVSRSGLYRSPSMPENLNRPR as substrate incubated for 40 mins in presence of [gamma-33ATP by scintillation counting based radiometry assay relative to control
[19] = target: Homeodomain-interacting protein kinase 3 (Homo sapiens) (UniProt Q9H422); assay: Inhibition of human HIPK3 (161 to 562 residues) assessed as residual activity at 10 uM using myelin basic protein as substrate after 40 mins by [gamma-33ATP] radiometric assay relative to control
[20] = target: Serine/threonine-protein kinase tousled-like 1 (Homo sapiens) (UniProt Q9UKI8); assay: Inhibition of recombinant full-length human TLK1 assessed as residual activity at 10 uM using casein as substrate incubated for 40 mins in presence of [gamma33P]ATP by scintillation counting based radiometry assay relative to control

AP2-associated protein kinase 1 (Homo sapiens), sequence (Q2M2I8 whole entry, looked up): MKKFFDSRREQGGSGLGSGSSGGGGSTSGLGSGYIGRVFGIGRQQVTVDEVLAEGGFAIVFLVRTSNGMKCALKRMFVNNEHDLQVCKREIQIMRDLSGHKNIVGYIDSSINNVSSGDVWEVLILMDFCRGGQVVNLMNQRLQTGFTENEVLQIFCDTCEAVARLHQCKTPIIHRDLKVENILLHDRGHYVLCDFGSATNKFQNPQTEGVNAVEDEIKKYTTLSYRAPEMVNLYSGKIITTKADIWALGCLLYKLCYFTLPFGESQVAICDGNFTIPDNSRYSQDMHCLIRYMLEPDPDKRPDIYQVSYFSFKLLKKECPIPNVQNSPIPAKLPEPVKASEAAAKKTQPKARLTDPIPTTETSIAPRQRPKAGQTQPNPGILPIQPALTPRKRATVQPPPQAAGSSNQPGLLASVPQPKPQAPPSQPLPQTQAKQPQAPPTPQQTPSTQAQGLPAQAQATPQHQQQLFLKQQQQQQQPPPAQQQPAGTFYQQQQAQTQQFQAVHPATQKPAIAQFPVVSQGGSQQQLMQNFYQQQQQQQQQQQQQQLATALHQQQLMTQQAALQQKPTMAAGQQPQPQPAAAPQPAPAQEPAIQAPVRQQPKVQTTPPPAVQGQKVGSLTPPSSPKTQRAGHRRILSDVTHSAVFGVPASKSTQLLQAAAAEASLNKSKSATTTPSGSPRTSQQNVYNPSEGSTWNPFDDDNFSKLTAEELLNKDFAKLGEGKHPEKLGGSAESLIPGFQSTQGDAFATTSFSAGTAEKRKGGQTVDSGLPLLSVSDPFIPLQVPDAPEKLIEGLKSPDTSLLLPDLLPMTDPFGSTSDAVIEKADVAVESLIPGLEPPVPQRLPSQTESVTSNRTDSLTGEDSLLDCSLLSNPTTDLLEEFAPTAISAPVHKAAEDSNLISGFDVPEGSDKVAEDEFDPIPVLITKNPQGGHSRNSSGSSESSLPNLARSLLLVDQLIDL
Wee1-like protein kinase (Homo sapiens), sequence (P30291 whole entry, looked up): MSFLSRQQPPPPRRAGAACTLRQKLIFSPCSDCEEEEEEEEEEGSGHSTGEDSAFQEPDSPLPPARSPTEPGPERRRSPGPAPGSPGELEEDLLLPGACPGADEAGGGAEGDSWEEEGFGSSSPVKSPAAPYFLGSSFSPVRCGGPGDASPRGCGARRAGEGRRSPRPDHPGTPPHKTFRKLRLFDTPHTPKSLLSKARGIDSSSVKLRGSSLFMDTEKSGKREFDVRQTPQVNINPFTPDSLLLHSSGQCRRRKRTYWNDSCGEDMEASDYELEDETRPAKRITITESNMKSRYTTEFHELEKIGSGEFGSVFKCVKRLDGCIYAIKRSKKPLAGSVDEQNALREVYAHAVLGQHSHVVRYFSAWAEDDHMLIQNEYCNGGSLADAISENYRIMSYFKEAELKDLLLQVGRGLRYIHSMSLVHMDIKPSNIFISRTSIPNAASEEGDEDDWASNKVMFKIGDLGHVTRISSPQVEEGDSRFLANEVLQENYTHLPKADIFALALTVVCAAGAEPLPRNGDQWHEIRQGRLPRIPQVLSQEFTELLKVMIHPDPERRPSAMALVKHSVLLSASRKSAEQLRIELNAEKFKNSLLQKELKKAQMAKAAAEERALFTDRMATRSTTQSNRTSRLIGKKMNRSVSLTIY
Serine/threonine-protein kinase 38-like (Homo sapiens), sequence (Q9Y2H1 2-464 limits assumed): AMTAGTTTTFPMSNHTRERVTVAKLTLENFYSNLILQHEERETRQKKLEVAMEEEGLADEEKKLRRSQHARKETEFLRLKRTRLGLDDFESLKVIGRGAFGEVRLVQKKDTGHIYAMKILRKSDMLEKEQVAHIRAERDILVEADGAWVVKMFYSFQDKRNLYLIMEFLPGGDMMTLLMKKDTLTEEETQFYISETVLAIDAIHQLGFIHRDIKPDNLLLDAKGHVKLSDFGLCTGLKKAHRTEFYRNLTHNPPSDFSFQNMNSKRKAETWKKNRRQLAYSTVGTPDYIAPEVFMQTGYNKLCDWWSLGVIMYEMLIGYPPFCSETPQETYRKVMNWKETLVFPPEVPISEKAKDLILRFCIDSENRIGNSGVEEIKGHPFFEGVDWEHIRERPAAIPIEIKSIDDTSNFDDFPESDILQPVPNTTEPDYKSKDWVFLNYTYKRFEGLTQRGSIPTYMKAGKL
Tyrosine-protein kinase Fer (Homo sapiens), sequence (P16591 whole entry, looked up): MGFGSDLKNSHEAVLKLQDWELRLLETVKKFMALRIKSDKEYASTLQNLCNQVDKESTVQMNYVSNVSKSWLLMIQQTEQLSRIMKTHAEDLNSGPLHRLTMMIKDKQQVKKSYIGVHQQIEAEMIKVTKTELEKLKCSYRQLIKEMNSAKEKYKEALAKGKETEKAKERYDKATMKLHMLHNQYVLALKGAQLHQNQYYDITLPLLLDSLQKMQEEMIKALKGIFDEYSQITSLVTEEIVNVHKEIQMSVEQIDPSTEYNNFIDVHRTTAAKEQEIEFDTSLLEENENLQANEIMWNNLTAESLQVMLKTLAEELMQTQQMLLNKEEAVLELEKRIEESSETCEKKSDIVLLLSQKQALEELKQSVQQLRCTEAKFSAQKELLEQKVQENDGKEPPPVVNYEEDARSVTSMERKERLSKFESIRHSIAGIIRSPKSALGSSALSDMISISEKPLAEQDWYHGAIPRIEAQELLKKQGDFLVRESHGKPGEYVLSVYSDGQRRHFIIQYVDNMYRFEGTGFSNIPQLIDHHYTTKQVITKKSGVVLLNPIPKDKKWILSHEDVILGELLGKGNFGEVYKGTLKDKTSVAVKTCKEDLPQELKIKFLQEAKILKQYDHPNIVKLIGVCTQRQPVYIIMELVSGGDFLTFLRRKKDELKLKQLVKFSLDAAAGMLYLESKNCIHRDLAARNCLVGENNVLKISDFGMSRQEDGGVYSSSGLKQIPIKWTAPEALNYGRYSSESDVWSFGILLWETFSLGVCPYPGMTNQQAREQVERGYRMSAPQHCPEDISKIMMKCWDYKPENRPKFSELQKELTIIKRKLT
Tyrosine-protein kinase Srms (Homo sapiens), sequence (Q9H3Y6 whole entry): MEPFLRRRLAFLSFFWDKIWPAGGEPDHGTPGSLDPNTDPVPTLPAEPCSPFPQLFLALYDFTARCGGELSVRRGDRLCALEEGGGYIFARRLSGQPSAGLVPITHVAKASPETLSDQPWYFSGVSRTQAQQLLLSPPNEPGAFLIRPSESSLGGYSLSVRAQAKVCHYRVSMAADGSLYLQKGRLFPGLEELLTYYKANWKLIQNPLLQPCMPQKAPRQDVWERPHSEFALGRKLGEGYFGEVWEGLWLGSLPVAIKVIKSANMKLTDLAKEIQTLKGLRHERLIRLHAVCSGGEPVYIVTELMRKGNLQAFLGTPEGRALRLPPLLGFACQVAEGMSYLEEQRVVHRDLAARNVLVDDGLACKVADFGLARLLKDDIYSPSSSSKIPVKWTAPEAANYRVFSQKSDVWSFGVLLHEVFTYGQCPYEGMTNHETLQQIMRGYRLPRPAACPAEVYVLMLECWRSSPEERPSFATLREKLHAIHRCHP
Tau-tubulin kinase 2 (Homo sapiens), sequence (Q6IQ55 whole entry, the tested form may be a part): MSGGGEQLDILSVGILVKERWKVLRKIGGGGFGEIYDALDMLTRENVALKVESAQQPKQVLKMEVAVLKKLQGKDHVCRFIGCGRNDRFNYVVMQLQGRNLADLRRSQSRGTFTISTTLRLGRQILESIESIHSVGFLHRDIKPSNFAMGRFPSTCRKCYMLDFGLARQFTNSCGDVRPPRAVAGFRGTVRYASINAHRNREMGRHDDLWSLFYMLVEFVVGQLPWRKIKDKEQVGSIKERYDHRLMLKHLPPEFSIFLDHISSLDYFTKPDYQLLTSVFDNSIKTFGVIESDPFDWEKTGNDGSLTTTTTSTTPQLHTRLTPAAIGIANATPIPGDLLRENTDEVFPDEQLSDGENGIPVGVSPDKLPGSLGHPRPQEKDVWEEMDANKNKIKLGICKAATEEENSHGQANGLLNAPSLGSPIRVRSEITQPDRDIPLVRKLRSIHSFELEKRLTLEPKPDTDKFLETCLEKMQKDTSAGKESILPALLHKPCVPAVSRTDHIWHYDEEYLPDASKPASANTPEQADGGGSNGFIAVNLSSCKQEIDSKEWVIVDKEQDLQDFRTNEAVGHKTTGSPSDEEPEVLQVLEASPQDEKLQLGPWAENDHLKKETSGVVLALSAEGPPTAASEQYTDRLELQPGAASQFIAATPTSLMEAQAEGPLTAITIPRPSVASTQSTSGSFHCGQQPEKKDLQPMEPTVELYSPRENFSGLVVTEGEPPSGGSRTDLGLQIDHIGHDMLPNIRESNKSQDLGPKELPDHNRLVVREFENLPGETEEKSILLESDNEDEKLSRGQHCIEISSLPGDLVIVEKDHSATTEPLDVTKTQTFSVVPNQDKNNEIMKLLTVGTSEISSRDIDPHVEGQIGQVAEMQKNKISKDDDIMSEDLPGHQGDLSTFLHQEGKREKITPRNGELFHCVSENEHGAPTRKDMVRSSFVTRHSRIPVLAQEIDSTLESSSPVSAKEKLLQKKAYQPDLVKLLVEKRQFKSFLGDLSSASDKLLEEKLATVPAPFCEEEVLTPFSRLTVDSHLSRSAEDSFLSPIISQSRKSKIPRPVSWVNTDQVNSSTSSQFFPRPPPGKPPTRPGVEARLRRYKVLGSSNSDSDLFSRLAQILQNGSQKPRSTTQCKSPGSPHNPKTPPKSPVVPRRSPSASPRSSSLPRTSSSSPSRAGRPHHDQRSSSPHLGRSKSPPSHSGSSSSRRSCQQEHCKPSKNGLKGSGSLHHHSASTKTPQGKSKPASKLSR
Serine/threonine-protein kinase Sgk1 (Homo sapiens), O00141 [S422D], sequence (O00141 whole entry S422D): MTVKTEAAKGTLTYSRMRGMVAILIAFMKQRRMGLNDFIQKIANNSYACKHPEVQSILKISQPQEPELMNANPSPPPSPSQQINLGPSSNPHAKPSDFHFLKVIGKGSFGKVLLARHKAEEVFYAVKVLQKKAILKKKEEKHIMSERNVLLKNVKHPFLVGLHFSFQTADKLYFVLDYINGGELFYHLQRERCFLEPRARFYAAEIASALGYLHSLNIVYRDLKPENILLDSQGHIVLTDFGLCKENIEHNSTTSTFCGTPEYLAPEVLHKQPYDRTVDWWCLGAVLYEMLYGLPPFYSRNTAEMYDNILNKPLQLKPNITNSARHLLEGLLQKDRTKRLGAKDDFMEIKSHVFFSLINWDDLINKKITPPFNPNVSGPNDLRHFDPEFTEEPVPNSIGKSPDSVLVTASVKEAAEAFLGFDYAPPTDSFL

Question: Which Activity [1] does the source give for `C[C@@H](c1ccccc1)n1nnc2cnc3ccc(-c4cnc5[nH]ccc5c4)cc3c21` here?
Answer: The Activity was 52%.

Question: What about the Activity [2] of the same compound?
Answer: Its Activity is 49%.

Question: What about the Activity [3] of the same compound?
Answer: Its Activity is 89%.

Question: And the Activity (Homo sapiens [4])?
Answer: Its Activity is 87%.

Question: What about the Activity [5] of the same compound?
Answer: Its Activity is 101%.

Question: What about the Activity [6] of the same compound?
Answer: The Activity was 83%.

Question: What about the Activity [7] of the same compound?
Answer: Its Activity is 64%.

Question: And the Activity [8]?
Answer: Its Activity is 66%.

Question: What about the inhibition (A549) of the same compound?
Answer: Its inhibition is “Dose-dependent effect”.

Question: What about the Activity [9] of the same compound?
Answer: Its Activity is 87%.

Question: And the Activity [10]?
Answer: The Activity was 50%.

Question: And the Activity [11]?
Answer: Its Activity is 73%.

Question: What about the Activity [12] of the same compound?
Answer: The Activity was 30%.

Question: And the Activity [13]?
Answer: The Activity was 59%.

Question: And the Activity (Mus musculus [14])?
Answer: Its Activity is -1%.

Question: What about the Activity [15] of the same compound?
Answer: The Activity was 93%.

Question: And the Activity [16]?
Answer: Its Activity is 78%.

Question: What about the Activity (Mus musculus [17]) of the same compound?
Answer: Its Activity is -1%.

Question: And the Activity (Homo sapiens [18])?
Answer: The Activity was 76%.

Question: And the Activity [19]?
Answer: The Activity was 75%.

Question: What about the Activity [20] of the same compound?
Answer: Its Activity is 99%.
